Measured values: paper PMC6018302 (Chemical Science, 2016)

What was measured:
pUC19 plasmid DNA [1] = test: Thermal; assay type: binding; details: pUC19, phosphate buffer, 37 °C, 24 h, up to 5 : 1 BP : MC ratio
[2] = reference value, CD3OD; cited from earlier work
[3] = test system: A431 and A549 cancer cells; assay type: cell-based, human; details: 520 nm, 75 J cm^–2, compared to the dark control; maximum
Method in brief: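 Photo index is the ratio of dark EC50 to green-light EC50 (520 nm, 60 min, 75 J cm–2). Light was applied after 6 h or 24 h dark pre-incubation with test compound (37 °C, 7% CO2). EC50 is the concentration giving 50% viability loss versus untreated wells.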

[4] = Singlet oxygen quantum yield by 1274 nm emission in CD3OD; assay type: physicochemical; details: 450 nm excitation, under air, 298 K
[5] = Photosubstitution quantum yield under blue light; assay type: physicochemical; details: blue light irradiation 450 nm, in water
A549 cells [6] = test: Annexin V-FITC/propidium iodide flow cytometry; assay type: cell-based, human; details: A549, green light irradiation
Method in brief: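 A549 cells were treated with test compound (1.5 μM or 10 μM, by complex) for 6 h in the dark. They then received 1 h green light (520 nm, 75 J cm–2) followed by 24 h dark incubation, or were kept dark throughout (31 h). Annexin V-FITC (525 nm) and propidium iodide (670 nm) were read by flow cytometry. Quadrants: lower left live, lower right apoptotic, upper left necrotic, upper right secondary necrotic.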

A549 cells [7] = test: Cell fractionation and ruthenium uptake by ICP-MS; assay type: cell-based, human
Method in brief: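 A549 cells were exposed to test compound for 6 h in the dark, then harvested. Cytosol, membrane, nuclei and cytoskeleton fractions were separated. Ruthenium in each fraction was quantified by ICP-MS.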

pUC19 plasmid DNA [8] = test: Photoinduced binding to plasmid DNA, agarose gel; details: pUC19, 50 : 1 BP : MC, λirr = 520 nm, 5–60 min
Method in brief: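 pUC19 plasmid was mixed with test compound (50:1 BP:MC) and irradiated at 520 nm for 5, 15, 30, 45 or 60 min. Controls were dark and irradiated DNA alone and a dark 50:1 sample. Cisplatin was included as a reference. Agarose gel with lambda DNA marker; linear dimer, open circular and supercoiled forms were scored.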

[9] = Dark stability in aqueous and DMSO solutions; assay type: physicochemical
Method in brief: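 Test compound solutions in D2O or DMSO were kept in the dark, with DMSO also held at –20 °C, and monitored over time. Chloride effect in aqueous solution was probed by adding NaCl up to 0.15 M.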

A549 cells [10] = test: Confocal microscopy of mitochondrial potential; assay type: cell-based, human; details: A549, TMRE and DRAQ5 staining, green light 75 J cm^–2
Water solubility = assay type: physicochemical

| Compound | dark thermal DNA binding (pUC19 plasmid DNA [1]) | quantum yield of 1O2 generation (Φref) [2] [%] | photo-indices (increase in cytotoxicity after green light vs dark) [3] | quantum yield of 1O2 generation (Φ1O2) [4] [%] | photosubstitution quantum yield (ΦPS) [5] [%] | type of cell death (photocytotoxicity) (A549 cells [6]) | preference for the membrane fraction (intracellular distribution) (A549 cells [7]; A549, 6 h in the dark at EC50 concentration, cell fractionation) | total uptake (ruthenium) (A549 cells [7]; A549, 6 h in the dark at concentration corresponding to the EC50 value, ICP-MS) [ng/10^6 cells] | photoinduced DNA binding (pUC19 plasmid DNA [8]) | dark stability of DMSO solution ([9]; DMSO, –20 °C) | stability of Ru–S bond with dmso ligand ([9]; aqueous or DMSO solutions, 298 K) | hydrolysis of chloride ligand ([9]; upon dissolution in deionized water or D2O) | effect of light irradiation on mitochondria and nuclear DNA (A549 cells [10]) | solubility in water (Water solubility) |
| --- | --- | --- | --- | --- | --- | --- | --- | --- | --- | --- | --- | --- | --- | --- |
| N.N.[Cl][Pt][Cl] [Cisplatin, cis-diamineplatinum(II) dichloride, reference compound] | typical DNA binding results |  |  |  |  |  |  |  |  |  |  |  |  |  |
| [Cl][Ru][Cl].c1ccc(-c2ccccn2)nc1.c1ccc(-c2ccccn2)nc1.c1ccc(-c2ccccn2)nc1 [[Ru(bpy)3]Cl2] |  | 73 |  |  |  |  |  |  |  |  |  |  |  |  |
| [Ru(biqbpy)(dmso)Cl]Cl [[1]Cl] | negligible binding |  | up to 22 | 1.3 | 0.3 | apoptosis without any sign of necrosis | strong | 16 | significant retardation of the SC form | stable in the dark at –20 °C for at least six months | remained stable | immediately hydrolysed | diminished the mitochondrial membrane potential and induced chromosomal condensation | water-soluble |
